In ChEMBL document CHEMBL4017520, “Discovery, Structure-Activity Relationship, and Antiparkinsonian Effect of a Potent and Brain-Penetrant Chemical Series of Positive Allosteric Modulators of Metabotropic Glutamate Receptor 4” (J Med Chem, 2017):
Converted amounts (≈) assume the structure as drawn. The source made the active and inactive calls. The rule behind the calls is not given here.

Columns and labels:
[1] = target: Metabotropic glutamate receptor 4 (Homo sapiens, UniProt Q14833); experiment: Positive allosteric modulation of recombinant human mGlu4 receptor expressed in HEK293 cells co-expressing Gi/Gq assessed as increase in glutamate-induced calcium flux preincubated for 10 mins followed by glutamate addition measured for 3 mins by Fluo4-AM dye based fluorescence assay; format: functional, cell-based
[2] = Drug uptake in Sprague-Dawley rat brain at 10 mg/kg, po after 60 mins post dose administered as single dose by LC-MS/MS analysis; format: ADME, organism-based; details: read-out: Drug uptake
In short: (§1)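 Rats given a single oral dose of 10 mg/kg. Brain concentrations were measured at 30, 60 and 90 min postdose, and brain AUC0–inf was determined. Values are the mean of three rats. Lower limit of quantification was 1 ng/mL.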

[3] = Drug uptake in Sprague-Dawley rat brain at 10 mg/kg, po after 30 mins post dose administered as single dose by LC-MS/MS analysis; format: ADME, organism-based; details: read-out: Drug uptake
In short: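 Rats given a single oral dose of 10 mg/kg. The first plasma sample was taken at 15 min, and sampling continued to 24 h postdose. Brain was sampled at 30 min. Values are the mean (±SEM) of 3 rats.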

[4] = target: Metabotropic glutamate receptor 1 (Homo sapiens) (UniProt Q13255); experiment: Negative allosteric modulation of human mGlu1 receptor expressed in HEK293 cells co-expressing Gi/Gq assessed as reduction in EC20/EC80 glutamate-induced intracellular calcium level preincubated for 10 mins followed by glutamate addition measured for 3 mins by Fluo4-AM dye based fluorescence assay; format: functional, cell-based
In short: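 HEK-293 cells transiently expressing human mGluR1 with a Gα15, Gqi9 or GqTOP G protein for calcium read-out; Fluo4-AM loaded. Compound added 10 min, then EC80 glutamate, fluorescence recorded 3 min; concentration–response over 20 concentrations, duplicate, three independent experiments.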

[5] = Thermodynamic solubility of the compound in water; format: physicochemical; details: read-out: Therm_solubility
In short: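 Thermodynamic solubility measured in milli-Q water.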

[6] = Drug uptake in Sprague-Dawley rat brain at 10 mg/kg, po after 90 mins post dose administered as single dose by LC-MS/MS analysis; format: ADME, organism-based; details: read-out: Drug uptake; in short: as §1

Sequence of Metabotropic glutamate receptor 4 (Q14833 whole entry): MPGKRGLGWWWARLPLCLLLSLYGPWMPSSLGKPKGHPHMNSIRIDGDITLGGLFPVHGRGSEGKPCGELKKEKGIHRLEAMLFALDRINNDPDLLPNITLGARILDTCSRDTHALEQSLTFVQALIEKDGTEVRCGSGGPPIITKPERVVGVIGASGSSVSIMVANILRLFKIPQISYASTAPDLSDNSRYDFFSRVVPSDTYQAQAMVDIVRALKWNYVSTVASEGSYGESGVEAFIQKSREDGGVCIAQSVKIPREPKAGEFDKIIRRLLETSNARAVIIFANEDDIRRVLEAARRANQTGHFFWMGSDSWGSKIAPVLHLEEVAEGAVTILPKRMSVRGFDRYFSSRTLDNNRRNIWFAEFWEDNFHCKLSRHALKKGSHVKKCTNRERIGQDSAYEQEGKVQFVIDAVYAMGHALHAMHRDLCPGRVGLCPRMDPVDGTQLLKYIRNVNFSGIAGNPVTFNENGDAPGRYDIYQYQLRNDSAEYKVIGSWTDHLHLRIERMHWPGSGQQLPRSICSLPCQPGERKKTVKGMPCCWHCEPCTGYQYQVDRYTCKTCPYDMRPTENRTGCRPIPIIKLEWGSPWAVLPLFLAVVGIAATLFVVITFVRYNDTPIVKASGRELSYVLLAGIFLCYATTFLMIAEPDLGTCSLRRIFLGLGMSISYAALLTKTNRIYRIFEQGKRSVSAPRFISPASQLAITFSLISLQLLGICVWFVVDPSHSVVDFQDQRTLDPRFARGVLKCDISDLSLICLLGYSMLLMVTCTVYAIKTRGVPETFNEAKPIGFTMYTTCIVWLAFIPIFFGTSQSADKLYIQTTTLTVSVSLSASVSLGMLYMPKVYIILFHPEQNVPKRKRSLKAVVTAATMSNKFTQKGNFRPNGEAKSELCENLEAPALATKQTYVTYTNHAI
Sequence of Metabotropic glutamate receptor 1 (Homo sapiens) (Q13255 19-1194 limits assumed): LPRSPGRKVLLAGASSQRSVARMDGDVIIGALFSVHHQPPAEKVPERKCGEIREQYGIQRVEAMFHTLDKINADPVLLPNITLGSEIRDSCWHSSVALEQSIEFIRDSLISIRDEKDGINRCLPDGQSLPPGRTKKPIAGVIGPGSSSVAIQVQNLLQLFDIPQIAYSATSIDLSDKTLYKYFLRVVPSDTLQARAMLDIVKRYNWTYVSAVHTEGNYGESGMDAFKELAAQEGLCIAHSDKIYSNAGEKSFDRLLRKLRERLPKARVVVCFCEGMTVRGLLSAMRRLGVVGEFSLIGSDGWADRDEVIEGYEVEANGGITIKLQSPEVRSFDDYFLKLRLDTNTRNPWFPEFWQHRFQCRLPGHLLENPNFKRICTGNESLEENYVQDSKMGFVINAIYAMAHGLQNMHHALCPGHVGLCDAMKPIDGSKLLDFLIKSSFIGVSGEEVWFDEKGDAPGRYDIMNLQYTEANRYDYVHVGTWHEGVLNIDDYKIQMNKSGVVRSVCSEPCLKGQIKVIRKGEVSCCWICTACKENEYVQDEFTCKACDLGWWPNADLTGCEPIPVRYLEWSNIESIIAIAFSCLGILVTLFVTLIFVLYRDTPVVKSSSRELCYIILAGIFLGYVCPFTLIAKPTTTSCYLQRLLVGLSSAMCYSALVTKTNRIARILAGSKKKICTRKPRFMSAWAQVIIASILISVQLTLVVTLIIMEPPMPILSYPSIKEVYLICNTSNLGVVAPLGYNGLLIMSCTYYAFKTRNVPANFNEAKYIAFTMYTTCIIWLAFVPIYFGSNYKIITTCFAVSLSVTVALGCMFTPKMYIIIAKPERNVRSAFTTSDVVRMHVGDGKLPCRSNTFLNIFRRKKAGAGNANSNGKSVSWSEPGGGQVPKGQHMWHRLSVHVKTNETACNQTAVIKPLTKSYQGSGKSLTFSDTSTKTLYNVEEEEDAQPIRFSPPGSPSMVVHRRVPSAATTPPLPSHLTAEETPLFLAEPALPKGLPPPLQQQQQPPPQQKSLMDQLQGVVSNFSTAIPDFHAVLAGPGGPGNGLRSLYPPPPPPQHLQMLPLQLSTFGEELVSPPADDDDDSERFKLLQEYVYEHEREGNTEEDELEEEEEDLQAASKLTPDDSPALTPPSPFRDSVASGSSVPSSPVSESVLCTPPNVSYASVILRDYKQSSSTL

O/N=c1\cc(-c2cnc3ccccc3c2)oc2ccccc12
EC50 ([1]; read-out: EC50): 3960 nM

O=c1cc(-c2cc3ccccc3cn2)oc2ccccc12
EC50 ([1]; hek293): Not Active

Cc1ncccc1N1CCC(Cc2ccc3oc(-c4cc5sccc5cn4)c/c(=N\O)c3c2)CC1
EC50 ([1]; read-out: EC50): 4 nM | concentration at 1 h [2]: < 1 ng/g | concentration at 0.5 h [3]: 7.4 ng/g

Cn1c(-c2c/c(=N\O)c3ccccc3o2)cc2ccccc21
EC50 ([1]; hek293): Not Active

O/N=c1\cc(-c2cc3ccccc3[nH]2)oc2ccccc12
EC50 ([1]; read-out: EC50): > 30000 nM

O/N=c1\cc(-c2cc3cnccc3cn2)oc2ccccc12
EC50 ([1]; read-out: EC50): 1270 nM

O/N=c1\cc(-c2cc3ncccc3cn2)oc2ccccc12
EC50 ([1]; read-out: EC50): 240 nM

COCCOc1ccc2oc(-c3cc4ccccc4cn3)c/c(=N\O)c2c1
EC50 ([1]; read-out: EC50): 750 nM

COc1ccc2oc(-c3cc4ccccc4cn3)c/c(=N\O)c2c1
EC50 ([1]; read-out: EC50): 1390 nM

CN1CCN(CCCNc2ccc3oc(-c4cc5ccccc5cn4)c/c(=N\O)c3c2)CC1
EC50 ([1]; read-out: EC50): 5260 nM

CN1CCN(CCOc2ccc3oc(-c4cc5ccccc5cn4)c/c(=N\O)c3c2)CC1
EC50 ([1]; read-out: EC50): 9840 nM

O/N=c1\cc(-c2cc3ccsc3cn2)oc2ccccc12
EC50 ([1]; read-out: EC50): 130 nM

O/N=c1\cc(-c2cnc3ccccc3n2)oc2ccccc12
EC50 ([1]; hek293): Not Active

CC(=O)N1CCC(Oc2ccc3oc(-c4cc5cccn5cn4)c/c(=N\O)c3c2)CC1
EC50 ([1]; read-out: EC50): 10 nM | concentration at 1 h [2]: 12.1 ng/g | concentration at 0.5 h [3]: 24.1 ng/g

O/N=c1\cc(-c2cc3sccc3cn2)oc2ccc(NC3CCN(c4ccncn4)CC3)cc12
EC50 ([1]; read-out: EC50): 53 nM | concentration at 1 h [2]: < 1 ng/g

COc1ccc2/c(=N/O)cc(-c3cc4ccccc4cn3)oc2c1
EC50 ([1]; read-out: EC50): 1160 nM

O=C(Nc1ccccc1)[C@]12C[C@H]1/C(=N\O)c1ccccc1O2
Activity [4]: Active

O/N=c1\cc(-c2ccc3ccccc3c2)oc2ccccc12
EC50 ([1]; hek293): Not Active

O/N=c1\cc(-c2cc3cccn3cn2)oc2ccc(OCCCc3cccnc3)cc12
EC50 ([1]; read-out: EC50): 50 nM | concentration at 1 h [2]: 2.3 ng/g | concentration at 0.5 h [3]: 3.4 ng/g

CN1CCN(CCOc2ccc3oc(-c4cc5cccn5cn4)c/c(=N\O)c3c2)CC1
EC50 ([1]; read-out: EC50): 1710 nM

O/N=c1\cc(-c2cc3cccn3cn2)oc2ccccc12
EC50 ([1]; read-out: EC50): 110 nM | solubility thermodynamic [5]: 0.2 µM (≈ 0.0555 µg/mL)

O/N=c1\cc(-c2cc3ccccc3cn2)oc2cc(Br)ccc12
EC50 ([1]; read-out: EC50): 1720 nM

O/N=c1\cc(-c2cc3ccccc3cn2)oc2ccccc12
EC50 ([1]; read-out: EC50): 310 nM

O/N=c1\cc(-c2cc3ccccc3cn2)oc2cc(CCc3ccccc3)ccc12
EC50 ([1]; read-out: EC50): 1740 nM

O/N=c1\cc(-c2cc3ccccc3cn2)oc2ccc(OC(F)(F)F)cc12
EC50 ([1]; read-out: EC50): 1630 nM

O/N=c1\cc(-c2cc3cccn3cn2)oc2ccc(OCCN3CCCC3)cc12
EC50 ([1]; read-out: EC50): 2340 nM

O/N=c1\cc(/C=C/c2ccccc2)oc2ccccc12
EC50 ([1]; read-out: EC50): 14200 nM

O/N=c1\cc(-c2cc3sccc3cn2)oc2ccc(OCCN3CCC(F)(F)CC3)cc12
EC50 ([1]; read-out: EC50): 90 nM | concentration at 1 h [2]: 207 ng/g | concentration at 0.5 h [3]: 239 ng/g | concentration at 1.5 h [6]: 194 ng/g

CN(C)C(=O)N1CC(Oc2ccc3oc(-c4cc5cccn5cn4)c/c(=N\O)c3c2)C1
EC50 ([1]; read-out: EC50): 35 nM | concentration at 1 h [2]: 8.8 ng/g | concentration at 0.5 h [3]: 25.5 ng/g

O/N=c1\cc(-c2cc3ccccc3o2)oc2ccccc12
EC50 ([1]; read-out: EC50): > 30000 nM

Cc1cc(CCCOc2ccc3oc(-c4cc5cccn5cn4)c/c(=N\O)c3c2)ccn1
EC50 ([1]; read-out: EC50): 19 nM | concentration at 1 h [2]: 82.5 ng/g | concentration at 0.5 h [3]: 77.3 ng/g

O/N=c1\cc(-c2cc3sccc3cn2)oc2ccccc12
EC50 ([1]; read-out: EC50): 200 nM

CON=c1cc(-c2cc3ccccc3cn2)oc2ccccc12
EC50 ([1]; hek293): Not Active

CN1CCCC12CCN(CCOc1ccc3oc(-c4cc5sccc5cn4)c/c(=N\O)c3c1)CC2
EC50 ([1]; read-out: EC50): 60 nM | concentration at 1 h [2]: < 1 ng/g | concentration at 0.5 h [3]: < 1 ng/g

Cl.O/N=c1\cc(-c2cc3cccn3cn2)oc2ccc(OCCN3CCOCC3)cc12
solubility thermodynamic [5]: 10600 µM

O/N=c1\cc(-c2cc3sccc3cn2)oc2ccc(CCCN3CCC(F)(F)CC3)cc12
EC50 ([1]; read-out: EC50): 106 nM | concentration at 1 h [2]: 201 ng/g | concentration at 0.5 h [3]: 157 ng/g | concentration at 1.5 h [6]: 100 ng/g

O/N=c1\cc(-c2cc3cccn3cn2)oc2ccc(OCCN3CCC(F)(F)CC3)cc12
EC50 ([1]; read-out: EC50): 150 nM

O/N=c1\cc(-c2cc3ccccc3cn2)oc2ccc(Br)cc12
EC50 ([1]; read-out: EC50): 690 nM

O/N=c1\cc(-c2cc3sccc3cn2)oc2ccc(O[C@@H]3CCN(c4ccncn4)C3)cc12
EC50 ([1]; read-out: EC50): 17 nM | concentration at 1 h [2]: 9.5 ng/g | concentration at 0.5 h [3]: 20 ng/g

O/N=c1\cc(-c2cc3sccc3cn2)oc2ccc(CCCN3CCC(F)(F)C3)cc12
EC50 ([1]; read-out: EC50): 25 nM | concentration at 1 h [2]: 197 ng/g | concentration at 0.5 h [3]: 275 ng/g | concentration at 1.5 h [6]: 137 ng/g

Cn1ccc2cc(-c3c/c(=N\O)c4ccccc4o3)ncc21
EC50 ([1]; read-out: EC50): 860 nM

O/N=c1\cc(-c2cn3cccc3cn2)oc2ccccc12
EC50 ([1]; read-out: EC50): 280 nM

O/N=c1\cc(-c2ccc3ccccc3n2)oc2ccccc12
EC50 ([1]; hek293): Not Active

Cc1ccc2oc(-c3cc4ccccc4cn3)c/c(=N\O)c2c1
EC50 ([1]; read-out: EC50): 980 nM

O/N=c1\cc(-c2cc3sccc3cn2)oc2ccc(OC3CN(c4cccnc4)C3)cc12
EC50 ([1]; read-out: EC50): 4 nM | concentration at 1 h [2]: 26.7 ng/g | concentration at 0.5 h [3]: 33.4 ng/g

Cc1cc(C)n2cnc(-c3c/c(=N\O)c4ccccc4o3)cc12
EC50 ([1]; hek293): Not Active

O/N=c1\cc(-c2cc3ccccc3cn2)oc2ccc(C(F)(F)F)cc12
EC50 ([1]; read-out: EC50): 2470 nM

O/N=c1\cc(-c2cc3ccccc3cn2)oc2ccc(C3CC3)cc12
EC50 ([1]; read-out: EC50): 1010 nM

CN(C)C1CCN(CCOc2ccc3oc(-c4cc5cccn5cn4)c/c(=N\O)c3c2)CC1
EC50 ([1]; read-out: EC50): 165 nM | concentration at 1 h [2]: 2.9 ng/g | concentration at 0.5 h [3]: 2.8 ng/g

CC(=O)N1CC(Oc2ccc3oc(-c4cc5sccc5cn4)c/c(=N\O)c3c2)C1
EC50 ([1]; read-out: EC50): 53 nM | concentration at 1 h [2]: < 1 ng/g | concentration at 0.5 h [3]: < 1 ng/g

COCCOc1ccc2oc(-c3cc4cccn4cn3)c/c(=N\O)c2c1
EC50 ([1]; read-out: EC50): 160 nM | solubility thermodynamic [5]: 16.3 µM (≈ 5.73 µg/mL)

O/N=c1\cc(-c2ccn3ccnc3c2)oc2ccccc12
EC50 ([1]; hek293): Not Active

CC(=O)N1CCC(COc2ccc3oc(-c4cc5sccc5cn4)c/c(=N\O)c3c2)CC1
EC50 ([1]; read-out: EC50): 6 nM | concentration at 1 h [2]: 6.5 ng/g | concentration at 0.5 h [3]: 10.7 ng/g

Cc1c(-c2cc3ccccc3cn2)oc2ccccc2/c1=N/O
EC50 ([1]; hek293): Not Active

O/N=c1\cc(-c2cc3ccccc3s2)oc2ccccc12
EC50 ([1]; hek293): Not Active

COCCOc1ccc2/c(=N/O)cc(-c3cc4ccccc4cn3)oc2c1
EC50 ([1]; read-out: EC50): 3010 nM

O/N=c1\cc(-c2cc3sccc3cn2)oc2ccc(OCCN3CCOCC3)cc12
EC50 ([1]; read-out: EC50): 35 nM | concentration at 1 h [2]: 521 ng/g | concentration at 0.5 h [3]: 408 ng/g | concentration at 1.5 h [6]: 281 ng/g

O/N=c1\cc(-c2cc3ccccc3cn2)oc2c(Cl)cccc12
EC50 ([1]; hek293): Not Active

O/N=c1\cc(-c2ccc3ncccc3c2)oc2ccccc12
EC50 ([1]; read-out: EC50): 6990 nM

O/N=c1\cc(-c2cc3cc[nH]c3cn2)oc2ccccc12
EC50 ([1]; read-out: EC50): 50 nM
